According to ChEMBL document CHEMBL4014335, “Activation of Phenyl 4-(2-Oxo-3-alkylimidazolidin-1-yl)benzenesulfonates Prodrugs by CYP1A1 as New Antimitotics Targeting Breast Cancer Cells” (J Med Chem, 2017):
The source made the active and inactive calls. The calls are words filed in the database; no cut-off is given here.

Legend:
[1] = Selectivity ratio of IC50 for ER/PR/HER2 deficient human MDA-MB-231 cells to IC50 for human MCF7 cells; format: functional
Summary of the method: (§1)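 Ratio is IC50 in reference line over IC50 in sensitive line. […] Cells in DMEM with 5% calf serum at 37 °C. At least two experiments, triplicate cultures; assay accepted when relative SD < 10%.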

HT-1080 [2] = experiment: Antiproliferative activity against human HT1080 cells transfected with CYP1A1 after 72 hrs by SRB assay; format: functional, cell-based; conditions: HT-1080, 72 h
Summary of the method: (§2)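 SRB antiproliferative assay (modified NCI protocol). Cells seeded per well (SK-BR-3, MDA-MB-231, T47D, HT-1080, HT-1080 CYP1A1 and empty-vector: 3.0 x 10^3; MDA-MB-468: 5.0 x 10^3; MCF7: 7.5 x 10^3), preincubated 24 h. DMSO-solubilized drug added at 0.75 to 1.0 x 10^5 nM, then 72 h. Fixed with cold 10% TCA, stained with 0.1% sulforhodamine B, absorbance read at 530-565 nm. At least two experiments, triplicate cultures.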

HT-1080 [3] = experiment: Selectivity ratio of IC50 for HT1080 cells transfected with pCMV6-AC empty plasmid to IC50 for human HT1080 cells transfected with CYP1A1; format: functional
Summary of the method: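 Ratio is IC50 (HT-1080 empty vector) over IC50 (HT-1080 CYP1A1). Both lines stably transfected (pCMV6-AC plasmids) and kept under G418 selection, seeded at 3.0 x 10^3 cells. IC50s from SRB antiproliferative assay.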

MDA-MB-231 = experiment: Antiproliferative activity against ER/PR/HER2 deficient human MDA-MB-231 cells after 72 hrs by SRB assay; format: functional, cell-based; conditions: MDA-MB-231, 72 h; summary of the method: as §2
HT-1080 [4] = experiment: Antitumor activity against empty plasmid transfected human HT1080 cells implanted in chicken chorioallantoic membrane assessed as tumor growth inhibition at 1 ug/egg, iv administered on day 11 post implantation measured on day 17; format: functional
Summary of the method: (§3)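 Chick CAM tumor model using HT-1080 cells (wild-type or stably transfected with CYP1A1 or empty plasmid). Eggs incubated 10 d. On day 11, drug in DMSO (40 mM stock) was diluted in cremophor/EtOH/PBS (6.25/6.25/87.5), DMSO kept below 0.5%, and given iv in 100 µL to 10-12 eggs. Tumors excised on day 17 and wet-weighed. Two independent experiments (20-24 eggs); embryo deaths and toxicity recorded.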

SK-BR-3 = experiment: Antiproliferative activity against ER/PR deficient and HER2 expressing human SKBR3 cells after 72 hrs by SRB assay; format: functional, cell-based; conditions: SK-BR-3, 72 h; summary of the method: as §2
[5] = Selectivity ratio of IC50 for ER/PR/HER2 deficient human MDA-MB-231 cells to IC50 for ER/PR deficient and HER2 expressing human SKBR3 cells; format: functional; summary of the method: as §1
HT-1080 [6] = experiment: Antiproliferative activity against human wild type HT1080 cells after 72 hrs by SRB assay; format: functional, cell-based; conditions: HT-1080, 72 h; summary of the method: as §2
Cytochrome P450 1A1 = target: T1, Cytochrome P450 1A1 (Homo sapiens, UniProt P04798); experiment: Inhibition of human supersomes CYP1A1-mediated 7-ethoxyresorufin conversion to fluorescent resorufin preincubated with 7-ethoxyresorufin for 5 mins followed by addition of NADPH regenerating system measured for 15 mins by EROD assay; format: ADME
T1 sequence (P04798 whole entry): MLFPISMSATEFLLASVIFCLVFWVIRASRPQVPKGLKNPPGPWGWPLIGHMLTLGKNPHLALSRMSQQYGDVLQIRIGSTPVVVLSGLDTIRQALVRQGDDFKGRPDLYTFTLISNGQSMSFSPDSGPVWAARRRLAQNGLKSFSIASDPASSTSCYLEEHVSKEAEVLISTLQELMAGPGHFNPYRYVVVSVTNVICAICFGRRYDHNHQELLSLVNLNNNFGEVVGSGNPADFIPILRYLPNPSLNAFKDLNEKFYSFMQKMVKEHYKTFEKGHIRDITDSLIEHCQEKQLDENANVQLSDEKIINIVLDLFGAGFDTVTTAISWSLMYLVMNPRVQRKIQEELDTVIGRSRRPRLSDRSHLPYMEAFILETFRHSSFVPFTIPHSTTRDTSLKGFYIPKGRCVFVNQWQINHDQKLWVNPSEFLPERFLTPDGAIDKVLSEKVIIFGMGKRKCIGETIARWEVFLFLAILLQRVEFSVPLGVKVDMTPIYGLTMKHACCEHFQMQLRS
Summary of the method: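 EROD assay with human CYP1A1 supersomes containing reductase, in potassium phosphate buffer. Drug final 32–31 600 nM and 7-ethoxyresorufin 94–3 000 nM, with 0.35% DMSO, preincubated 5 min at 37 °C. Reaction started with NADPH-regenerating system and 0.15 pmol CYP1A1 in 150 µL. Initial velocity taken from 1–5 min; Vmax and Km from Lineweaver-Burk plot.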

HT-1080 [7] = experiment: Antiproliferative activity against human HT1080 cells transfected with pCMV6-AC empty plasmid after 72 hrs by SRB assay; format: functional, cell-based; conditions: HT-1080, 72 h; summary of the method: as §2
HT-1080 [8] = experiment: Antitumor activity against CYP1A1 transfected human HT1080 cells implanted in chicken chorioallantoic membrane assessed as tumor growth inhibition at 1 ug/egg, iv administered on day 11 post implantation measured on day 17; format: functional; summary of the method: as §3
[9] = Selectivity ratio of IC50 for ER/PR/HER2 deficient human MDA-MB-231 cells to IC50 for ER/PR/HER2 deficient human MDA-MB-468 cells; format: functional; summary of the method: as §1
T47D = experiment: Antiproliferative activity against ER/PR/HER2 expressing human T47D cells after 72 hrs by SRB assay; format: functional, cell-based; summary of the method: as §2
MDA-MB-468 [10] = experiment: Antiproliferative activity against ER/PR/HER2 deficient human MDA-MB-468 cells after 72 hrs by SRB assay; format: functional, cell-based; conditions: MDA-MB-468, 72 h; summary of the method: as §2
[11] = Selectivity ratio of IC50 for ER/PR/HER2 deficient human MDA-MB-231 cells to IC50 for ER/PR/HER2 expressing human T47D cells; format: functional; summary of the method: as §1
MCF7 = experiment: Antiproliferative activity against human MCF7 cells after 72 hrs by SRB assay; format: functional, cell-based; conditions: MCF7, 72 h; summary of the method: as §2
HT-1080 [12] = experiment: Antitumor activity against human HT1080 cells implanted in chicken chorioallantoic membrane assessed as tumor growth inhibition at 1 ug/egg, iv administered on day 11 post implantation measured on day 17; format: functional; summary of the method: as §3
Homo sapiens [13] = species: Homo sapiens; experiment: Destabilization of microtubule network in human MDA-MB-468 cells at 8 nM after 24 hrs by fluorescence microscopic analysis; format: cell-based
MDA-MB-468 [14] = experiment: Cytotoxicity against human MDA-MB-468 cells after 72 hrs in presence of CYP inhibitor pentachlorophenol by SRB assay; format: functional, cell-based
Summary of the method: (§4)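 MDA-MB-468 cells co-incubated for 72 h with drug plus a subtoxic concentration of a CYP inhibitor. Viability read by SRB assay: TCA fixation, sulforhodamine B staining, absorbance at 530-565 nm.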

MDA-MB-468 [15] = experiment: Cytotoxicity against human MDA-MB-468 cells after 72 hrs in presence of CYP inhibitor salicylamide by SRB assay; format: functional, cell-based; summary of the method: as §4
Homo sapiens [16] = species: Homo sapiens; experiment: Destabilization of microtubule network in human MCF7 cells at 50 nM after 24 hrs by fluorescence microscopic analysis; format: cell-based
[17] = Selectivity ratio of IC50 for human HT-29 cells to IC50 for human MCF7 cells; format: functional; summary of the method: as §1
MDA-MB-468 [18] = experiment: Cytotoxicity against human MDA-MB-468 cells after 72 hrs in presence of CYP inhibitor curcumin by SRB assay; format: functional, cell-based; summary of the method: as §4

Row | Compound | Ratio IC50 [1] | IC50 (HT-1080 [2]) [nM] | Ratio IC50 (HT-1080 [3]) | IC50 (MDA-MB-231) [nM] | TGI (HT-1080 [4]) | IC50 (SK-BR-3) [nM] | Ratio IC50 [5] | IC50 (HT-1080 [6]) [nM] | IC50 (HT-1080 [7]) [nM] | TGI (HT-1080 [8]) [%] | Ratio IC50 [9] | IC50 (T47D) [nM] | IC50 (MDA-MB-468 [10]) [nM] | Ratio IC50 [11] | IC50 (MCF7) [nM] | TGI (HT-1080 [12]) [%] | other results
1 | COc1cc(OS(=O)(=O)c2ccc(N3CCNC3=O)cc2)cc(OC)c1OC | 2.1 | 1.7 | 1.9 | 6.4 | 21% | 3.1 | 2.1 | 3.6 | 3.3 | 32 | 1.4 | 6.2 | 4.6 | 1 | 3.1 | 51 | Ki (Cytochrome P450 1A1): Not Active; Activity (Homo sapiens [13]): Active
2 | CCCCN1CCN(c2ccc(S(=O)(=O)Oc3cc(OC)c(OC)c(OC)c3)cc2)C1=O | 1100 | 13 | 3600 | 6000 | inactive | 2 | 3000 | 5500 | 47000 | 49 | 590 | 20 | 10 | 300 | 5.5 | 15 | Activity (MDA-MB-468 [14]): Active; Ki (Cytochrome P450 1A1; read-out: Ki): 540 nM; Activity (MDA-MB-468 [15]): Active; Activity (Homo sapiens [16]): Active; Ratio IC50 [17]: 360; Activity (MDA-MB-468 [18]): Active
